Measured values taken from ChEMBL document CHEMBL1255433 (Antimicrob Agents Chemother, 2010).
The source made the active and inactive calls. No cut-off for these calls is given here.

Key:
[1] = system: Plasmodium falciparum; assay: Antiplasmodial activity against Plasmodium falciparum F32-Tanzania assessed as inhibition of parasite growth at 0.1 uM treated for 96 hrs; assay type: functional, organism-based
How it was run: (§1)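 Sorbitol-synchronized ring cultures (5% parasitemia, 2.5% hematocrit) in O+ human RBCs, RPMI with 5% human serum, 37°C, 5% CO2. Medium was swapped for artemisinin-containing medium for 48 or 96 h, then washed out and culture resumed drug-free. Parasitemia was tracked to record days to reach 5%; cultures with no parasites by day 21 were scored as no recovery. Runs were done at least three times, except 48 h/70 μM and the 96 h conditions, which were done once.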

[2] = system: Plasmodium falciparum; assay: Antiplasmodial activity against artemisinin-tolerant Plasmodium falciparum F32-Tanzania assessed as time required to reach 5% parasitaemia at 0.1 uM treated for 96 hrs; assay type: functional; how it was run: as §1
[3] = system: Plasmodium falciparum; assay: Antiplasmodial activity against Plasmodium falciparum F32-Tanzania assessed as inhibition of parasite growth at 1 uM treated for 96 hrs; assay type: functional, organism-based; how it was run: as §1
[4] = system: Plasmodium falciparum; assay: Antiplasmodial activity against artemisinin-tolerant Plasmodium falciparum F32-Tanzania assessed as time required to reach 5% parasitaemia at 1 uM treated for 96 hrs; assay type: functional; how it was run: as §1
[5] = system: Plasmodium falciparum; assay: Antiplasmodial activity against artemisinin-tolerant Plasmodium falciparum F32-Tanzania assessed as parasitaemia at 9 uM after 48 hrs by rhodamine 123 staining; assay type: functional
How it was run: (§2)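 Infected RBCs were stained with R123 (1 μg/ml in RPMI, 37°C, 5 min), washed, and incubated 30 min under culture conditions. Nuclei were counterstained with DAPI (1 μg/ml, 37°C, 20 min). Thin smears were read the same day by epifluorescence; R123-positive (polarized mitochondria) parasites were scored as viable.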

[6] = system: Plasmodium falciparum; assay: Antiplasmodial activity against artemisinin-tolerant Plasmodium falciparum F32-Tanzania assessed as decrease in appearance of late trophozoites at 9 uM after 24 hrs by rhodamine 123 staining; assay type: functional, organism-based; how it was run: as §2
[7] = system: Plasmodium falciparum; assay: Antiplasmodial activity against artemisinin-tolerant Plasmodium falciparum F32-Tanzania assessed as decrease in appearance of late trophozoites at 9 uM after 48 hrs by rhodamine 123 staining; assay type: functional, organism-based; how it was run: as §2
[8] = system: Plasmodium falciparum; assay: Antiplasmodial activity against artemisinin-tolerant Plasmodium falciparum F32-Tanzania assessed as decrease in occurrence of normal parasite cell cycle at 9 uM measured after 24 to 30 hrs of drug removal by rhodamine 123 staining; assay type: functional, organism-based; how it was run: as §2
[9] = system: Plasmodium falciparum; assay: Antiplasmodial activity against artemisinin-tolerant Plasmodium falciparum F32-Tanzania assessed as decrease in appearance of late trophozoites at 9 uM measured after 24 to 30 hrs of drug removal by rhodamine 123 staining; assay type: functional, organism-based; how it was run: as §2
[10] = system: Plasmodium falciparum; assay: Antiplasmodial activity against artemisinin-tolerant Plasmodium falciparum F32-Tanzania assessed as decrease in appearance of late schizonts at 9 uM measured after 24 to 30 hrs of drug removal by rhodamine 123 staining; assay type: functional, organism-based; how it was run: as §2
[11] = system: Plasmodium falciparum; assay: Antiplasmodial activity Plasmodium falciparum F32-Tanzania assessed as decrease in appearance of parasite quiescent rings at 9 uM after 48 hrs by rhodamine 123 staining; assay type: functional, organism-based; how it was run: as §2
[12] = system: Plasmodium falciparum; assay: Antiplasmodial activity Plasmodium falciparum F32-Tanzania assessed as decrease in appearance of mature parasite forms at 9 uM measured after 24 to 30 hrs of drug removal by rhodamine 123 staining; assay type: functional, organism-based; how it was run: as §2
[13] = system: Plasmodium falciparum; assay: Antiplasmodial activity against artemisinin-tolerant Plasmodium falciparum F32-Tanzania assessed as decrease in appearance of late-stage parasites at 9 uM after 24 hrs by FACS analysis; assay type: functional, organism-based
How it was run: (§3)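 Samples were stained with DAPI (1 μg/ml) and analysed immediately by flow cytometry (400,000 events). Gates were calibrated with uninfected RBCs, sorbitol-synchronized rings, and magnetically isolated trophozoites and schizonts.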

[14] = system: Plasmodium falciparum; assay: Antiplasmodial activity against artemisinin-tolerant Plasmodium falciparum F32-Tanzania assessed as decrease in appearance of late-stage parasites at 9 uM after 48 hrs by FACS analysis; assay type: functional, organism-based; how it was run: as §3
[15] = system: Plasmodium falciparum; assay: Antiplasmodial activity against artemisinin-tolerant Plasmodium falciparum F32-Tanzania assessed as decrease in appearance of late-stage parasites at 9 uM measured after 24 hrs of drug removal by FACS analysis; assay type: functional, organism-based; how it was run: as §3
[16] = system: Plasmodium falciparum; assay: Antiplasmodial activity against artemisinin-tolerant Plasmodium falciparum F32-Tanzania assessed as inhibition of parasite growth at 9 uM after 48 hrs by FACS analysis in presence of sorbitol; assay type: functional, organism-based
[17] = system: Plasmodium falciparum; assay: Antiplasmodial activity against artemisinin-tolerant Plasmodium falciparum F32-Tanzania assessed as inhibition of parasite growth at 9 uM measured after 24 to 30 hrs of drug removal by FACS analysis in presence of sorbitol; assay type: functional, organism-based
[18] = system: Plasmodium falciparum; assay: Antiplasmodial activity against artemisinin-tolerant Plasmodium falciparum F32-Tanzania assessed as decrease in parasite recovery time at 9 uM treated for 48 hrs in presence of 0.5 uM MDR1 inhibitor penfluridol; assay type: functional, organism-based
[19] = system: Plasmodium falciparum; assay: Antiplasmodial activity against Plasmodium falciparum F32-Tanzania assessed as time required to reach 5% parasitaemia at 9 uM treated for 48 hrs; assay type: functional; how it was run: as §1
[20] = system: Plasmodium falciparum; assay: Antiplasmodial activity against artemisinin-tolerant Plasmodium falciparum F32-Tanzania assessed as time required to reach 5% parasitaemia at 9 uM treated for 48 hrs; assay type: functional; how it was run: as §1
[21] = system: Plasmodium falciparum; assay: Antiplasmodial activity against Plasmodium falciparum F32-Tanzania assessed as time required to reach 5% parasitaemia at 18 uM treated for 48 hrs; assay type: functional; how it was run: as §1
[22] = system: Plasmodium falciparum; assay: Antiplasmodial activity against artemisinin-tolerant Plasmodium falciparum F32-Tanzania assessed as time required to reach 5% parasitaemia at 18 uM treated for 48 hrs; assay type: functional; how it was run: as §1
[23] = system: Plasmodium falciparum; assay: Antiplasmodial activity against Plasmodium falciparum F32-Tanzania assessed as inhibition of parasite growth at 35 uM treated for 48 hrs; assay type: functional, organism-based; how it was run: as §1
[24] = system: Plasmodium falciparum; assay: Antiplasmodial activity against artemisinin-tolerant Plasmodium falciparum F32-Tanzania assessed as time required to reach 5% parasitaemia at 35 uM treated for 48 hrs; assay type: functional; how it was run: as §1
[25] = system: Plasmodium falciparum; assay: Antiplasmodial activity against Plasmodium falciparum F32-Tanzania assessed as inhibition of parasite growth at 70 uM treated for 48 hrs; assay type: functional, organism-based; how it was run: as §1
[26] = system: Plasmodium falciparum; assay: Antiplasmodial activity against artemisinin-tolerant Plasmodium falciparum F32-Tanzania assessed as time required to reach 5% parasitaemia at 70 uM treated for 48 hrs; assay type: functional; how it was run: as §1
[27] = system: Plasmodium falciparum; assay: Antiplasmodial activity against Plasmodium falciparum F32-Tanzania assessed as time required to reach 5% parasitaemia at 2.6 uM treated for 48 hrs; assay type: functional
How it was run: (§4)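 Sorbitol-synchronized ring-stage cultures at 5% parasitemia and 2.5% hematocrit in human O+ erythrocytes, in RPMI with human serum at 37°C under 5% CO2. Drug-containing medium for 48 h, then RPMI wash and return to drug-free culture. Endpoint was days to reach 5% parasitemia, followed up to 21 days. Three or more independent experiments; mean ± SD.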

[28] = system: Plasmodium falciparum; assay: Antiplasmodial activity against artemisinin-tolerant Plasmodium falciparum F32-Tanzania assessed as time required to reach 5% parasitaemia at 2.6 uM treated for 48 hrs; assay type: functional; how it was run: as §4
[29] = system: Plasmodium falciparum; assay: Antiplasmodial activity against Plasmodium falciparum F32-Tanzania assessed as time required to reach 5% parasitaemia at 0.2 uM treated for 48 hrs; assay type: functional; how it was run: as §4
[30] = system: Plasmodium falciparum; assay: Antiplasmodial activity against artemisinin-tolerant Plasmodium falciparum F32-Tanzania assessed as time required to reach 5% parasitaemia at 0.2 uM treated for 48 hrs; assay type: functional; how it was run: as §4

Compound: C[C@@H]1CC[C@H]2[C@@H](C)C(=O)O[C@@H]3O[C@@]4(C)CC[C@@H]1[C@]32OO4 [ARTEMISININ]
- inhibition [1]: Active
- Time [2]: 15 days
- inhibition [3]: Active
- Time [4]: 16 days
- Activity [5]: 0.1%
- Activity [6]: Active
- Activity [7]: Active
- Activity [8]: inactive
- Activity [9]: inactive
- Activity [10]: inactive
- Activity [11]: Active
- Activity [12]: Active
- Activity [13]: Active
- Activity [14]: Active
- Activity [15]: inactive
- inhibition [16]: Active
- inhibition [17]: Active
- Activity [18]: Active
- Time [19]: 16 days
- Time [20]: 6 days
- Time [21]: <=17 day
- Time [22]: 7 days
- inhibition [23]: Active
- Time [24]: 11 days
- inhibition [25]: Active
- Time [26]: 17 days

Compound: C[C@H]1[C@H](OC(=O)CCC(=O)O)O[C@@H]2O[C@@]3(C)CC[C@H]4[C@H](C)CC[C@@H]1[C@@]24OO3 [ARTESUNATE]
- Time [27]: 14 days
- Time [28]: 6 days
- Time [19]: 15 days
- Time [20]: 8 days

Compound: CCN(CC)CCCC(C)Nc1ccnc2cc(Cl)ccc12 (configuration not stated) [CHLOROQUINE]
- Time [29]: 14 days
- Time [30]: 14 days
